# In BindingDB's records for doi:10.1016/j.ejmech.2019.111611 (The University of Queensland, 2019):
# Biological target: T1, Fe(3+)-Zn(2+) purple acid phosphatase (Phaseolus vulgaris, UniProt P80366)
# T1 sequence (P80366 whole entry): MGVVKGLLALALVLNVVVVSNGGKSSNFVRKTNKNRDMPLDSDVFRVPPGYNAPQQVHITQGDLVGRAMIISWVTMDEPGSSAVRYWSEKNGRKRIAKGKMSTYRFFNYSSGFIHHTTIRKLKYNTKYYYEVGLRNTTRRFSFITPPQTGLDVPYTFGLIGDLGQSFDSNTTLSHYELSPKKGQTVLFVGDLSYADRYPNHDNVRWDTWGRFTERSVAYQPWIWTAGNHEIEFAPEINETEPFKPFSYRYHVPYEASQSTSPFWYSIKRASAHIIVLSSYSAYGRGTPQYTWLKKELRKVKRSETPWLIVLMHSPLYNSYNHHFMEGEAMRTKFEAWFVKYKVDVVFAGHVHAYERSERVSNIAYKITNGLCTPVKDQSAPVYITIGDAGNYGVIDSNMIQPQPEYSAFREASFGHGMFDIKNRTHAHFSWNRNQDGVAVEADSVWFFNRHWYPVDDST
# Test: Competitive inhibition of red kidney bean PAP using varying levels of pNPP as substrate measured at pH 6.2 by UV-vis spectrophotometric analysis
# How it was run: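 Red kidney bean PAP (rkbPAP), purified, at 8.4 nM. p-NPP 1–15 mM in 0.1 M MES pH 6.2 with 25% DMSO, 25 °C. p-Nitrophenol formation followed at 405 nm (Δε 1834.4 mol−1 L cm−1). Inhibitor concentration varied; competitive constant Kic from non-linear regression using a general inhibition equation.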
row,Ki [nM],SMILES
1,400,CCCCCCCCCCCCCCCCOC(c1cccc2ccccc12)P(=O)(O)O (stereo unspecified)
2,500,CCCCCCCCCCCCCCCCCCOC(c1cccc2ccccc12)P(=O)(O)O (stereo unspecified)
3,200,CCCCCCCCCCCCCCOC(c1cccc2ccccc12)P(=O)(O)O (stereo unspecified)

# Further lines, the compound ahead of its results:
row,SMILES,Ki [nM]
1,CCCCCCCCCCCCOC(c1cccc2ccccc12)P(=O)(O)O (stereo unspecified),4500
2,CCCCCCCCCCCCCCCCCCCCCCOC(c1cccc2ccccc12)P(=O)(O)O (stereo unspecified),14000
3,CCCCCCCCCCCCCCCCCCCCOC(c1cccc2ccccc12)P(=O)(O)O (stereo unspecified),800
